{"data": "Results collected from several papers", "cell line": "HepG2", "read-out": "cell growth or viability", "note": "Each line is one published result; the experiments were not run side by side."}
{"SMILES": "CC[C@@]1(OC(=O)C(C)c2cccc(C(=O)c3ccccc3)c2)C(=O)OCc2c1cc1n(c2=O)Cc2cc3cc4c(cc3nc2-1)OCO4 (some centres unmarked)", "method": "MTT", "IC50": "0.364 µM"}
{"SMILES": "CC1=C(O)C(=O)C=C2C1=CC=C1[C@@]2(C)CC[C@@]2(C)[C@@H]3C[C@](C)(C(=O)O)CC[C@]3(C)CC[C@]12C", "method": "MTT", "time": "48 h", "IC50": "1.23 µM"}
{"SMILES": "Cc1c2ccncc2c(C)c2c1[nH]c1ccccc12", "method": "MTT", "time": "72 h", "IC50": "0.45 µg/mL"}
{"SMILES": "Cl.O[C@]12C=C(c3nccc4c3[nH]c3ccccc34)[C@@H]3CCN(CCCC/C=C\\CC1)C[C@@]31C[C@@H]3/C=C\\CCCCN3[C@H]12", "method": "neutral red", "time": "48 h", "IC50": "1.55 µg/mL"}
{"SMILES": "CC[C@@]1(OC(=O)[C@@H](N)Cc2ccccc2)C(=O)OCc2c1cc1n(c2=O)Cc2cc3cc4c(cc3nc2-1)OCO4", "method": "MTT", "IC50": "0.088 µM"}
{"SMILES": "Cl.Cl.Nc1nc(-c2cc(F)cc(NC(=O)Nc3cc(F)cc(-c4c[nH]c(N)n4)c3)c2)c[nH]1", "method": "XTT", "time": "24 h", "IC50": "> 256 µg/mL"}
{"SMILES": "[Cl-].[Cl-].[Co+2]", "method": "MTT", "time": "48 h", "IC50": "> 150 µM"}
{"SMILES": "CC[C@@]1(OC(=O)Cc2c(C)n(C(=O)c3ccc(Cl)cc3)c3ccc(OC)cc23)C(=O)OCc2c1cc1n(c2=O)Cc2cc3cc4c(cc3nc2-1)OCO4", "method": "MTT", "IC50": "0.032 µM"}
{"SMILES": "N.N.[Cl][Pt][Cl]", "method": "MTT", "time": "48 h", "IC50": "14 µM"}
{"SMILES": "CC[C@@]1(OC(=O)[C@@H]2CCCN2)C(=O)OCc2c1cc1n(c2=O)Cc2cc3cc4c(cc3nc2-1)OCO4", "method": "MTT", "IC50": "0.263 µM"}
{"SMILES": "O=c1ccc2cc3ccoc3cc2o1", "method": "WST-1", "time": "48 h", "IC50": "17.2 µM"}
{"SMILES": "CCC1(c2ccc(N)cc2)CCC(=O)NC1=O (centres unmarked)", "method": "CCK-8", "time": "48 h", "IC50": "> 50 µM"}
{"SMILES": "COc1c2ccoc2cc2oc(=O)ccc12", "method": "WST-1", "time": "48 h", "IC50": "18.1 µM"}
{"SMILES": "O=C(O)CCCc1ccc(N(CCCl)CCCl)cc1", "method": "CCK-8", "time": "48 h", "IC50": "15.1 µM"}
{"SMILES": "Nc1nc(-c2cccc(NC(=O)Nc3cccc(-c4c[nH]c(N)n4)c3)c2)c[nH]1", "method": "XTT", "time": "24 h", "IC50": "850 µM"}
{"SMILES": "CC1=C(O)C(=O)C=C2C1=CC=C1[C@@]2(C)CC[C@@]2(C)[C@@H]3C[C@](C)(C(=O)OCCCn4cc(C=O)c5ccccc54)CC[C@]3(C)CC[C@]12C", "method": "MTT", "time": "48 h", "IC50": "1.76 µM"}
{"SMILES": "CC[C@@]1(OC(=O)[C@H](C)N)C(=O)OCc2c1cc1n(c2=O)Cc2cc3cc4c(cc3nc2-1)OCO4", "method": "MTT", "IC50": "0.101 µM"}
